# DENV2 CPE rescue: protects cells from dengue virus 2 cytopathic effect | DENV2-infected cells, cytopathic effect rescue, plate reader | CPE inhibition, % at 9.99 µM | 350,000 tested, 1.7% active; in the data active = CPE inhibition above about 20%, passing the limit was not always enough; inconclusive = no clear call, values can overlap the other calls; tested in BHK-21 cells;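 note: 0% = median of neutral control wells and 100% = median of positive control wells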
# SIRT5 inh: blocks human SIRT5 desuccinylation of peptide. inhibition, % at 15 µM. Purified SirT5, succinyl-peptide AMC, trypsin-coupled fluorescence. 330,000 tested, 1.1% active. Q9NXA8. AID 652115; in the data active = inhibition above about 15%; inconclusive = no clear call, values can overlap the other calls
# MLL AF4-AF9 inh: inhibitors of human MLL-AF4/AF9 interaction; inhibition, % at 10 µM; P42568; AlphaScreen, biotin-AF4 peptide binding to FLAG-AF9; 350,000 tested, 0.47% active;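 active = every replicate reaching a set inhibition limit, whatever the replicate mean, cut at about 25% in these data; inconclusive = mean inhibition reaches that limit but some replicates miss it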;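 note: 0% = plate neutral control median and 100% = total signal loss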
# Target sequence (P42568 whole entry, looked up): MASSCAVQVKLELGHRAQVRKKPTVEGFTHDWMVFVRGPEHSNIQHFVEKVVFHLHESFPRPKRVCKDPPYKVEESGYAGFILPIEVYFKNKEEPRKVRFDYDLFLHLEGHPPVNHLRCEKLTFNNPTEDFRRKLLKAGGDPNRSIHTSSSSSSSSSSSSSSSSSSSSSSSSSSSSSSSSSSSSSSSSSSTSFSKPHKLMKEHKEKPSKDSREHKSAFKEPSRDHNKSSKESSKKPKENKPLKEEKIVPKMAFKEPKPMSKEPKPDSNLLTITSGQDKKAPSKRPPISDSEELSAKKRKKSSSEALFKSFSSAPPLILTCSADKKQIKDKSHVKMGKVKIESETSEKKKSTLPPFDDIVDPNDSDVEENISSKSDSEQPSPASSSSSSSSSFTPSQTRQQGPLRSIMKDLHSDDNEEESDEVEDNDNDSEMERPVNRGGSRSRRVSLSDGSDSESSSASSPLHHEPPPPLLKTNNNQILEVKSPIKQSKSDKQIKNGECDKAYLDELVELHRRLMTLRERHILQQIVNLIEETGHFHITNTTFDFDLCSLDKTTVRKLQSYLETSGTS
# CaV13 ICDI inh: Primary screen for inhibitors of IQ motif and Ca2+-dependent inactivation inhibitor domain binding in CACNA1D, Förster resonance energy transfer in living cells, …; HEK cells, CFP/YFP FRET ICDI-IQ, plate reader, 10 min; percent FRET-ratio fall versus neutral wells; inhibition, % at 12.3 µM; 340,000 tested, 0.098% active; AID 743397;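 active = mean replicate inhibition of at least 30% and at least 1% of replicates passing that level; inconclusive = only one of the two criteria is met; inactive = neither criterion is met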;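 note: 0% = median of the neutral control wells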
# S100A4 MyoIIA: blocks human S100A4 binding to myosin IIA peptide | P26447 | S100A4/TAMRA-MyoIIA peptide fluorescence polarization | inhibition, % at 10.7 µM | 360,000 tested, 0.14% active | AID 652163;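 active = mean inhibition of at least 70% across replicates, with every replicate also reaching that level; inconclusive = mean inhibition reaches 70% but some replicates fall short; inactive = mean inhibition below 70%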
# Target sequence (P26447 whole entry, looked up): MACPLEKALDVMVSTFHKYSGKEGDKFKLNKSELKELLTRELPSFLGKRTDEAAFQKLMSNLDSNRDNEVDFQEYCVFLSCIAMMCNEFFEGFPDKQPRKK
#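 Test system – S100A4 monomer (human) · Compound – single-point compound testing · Schedule – 5 min incubation before reading · Probe or stimulus – TAMRA-labelled myosin IIA heavy-chain peptide probe, 5 nM · Benchmarks – neutral control DMSO, positive control TFP · Medium – Calcium-containing HEPES buffer, pH 7.2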
# * marks the source's active call; other numbers are inactive results; ? = inconclusive; . = no result given; + = active, no number. The list is not random: actives were taken first. Their share in the collection is about 2.7%.
SMILES,DENV2 CPE rescue,SIRT5 inh,MLL AF4-AF9 inh,CaV13 ICDI inh,S100A4 MyoIIA
CCOC(=O)N1CCN(C(=O)c2cc(COc3ccc4ncccc4c3)on2)CC1,-6.7,20.2*,-2.8,-2.4,0.2
O=S(=O)(c1ccccc1F)N1CC[C@@H]2[C@H](CO)Nc3ccc(-c4cccc(F)c4)cc3[C@@H]21,.,2.6,6.7,.,.
Cc1ccc(-c2nc(C#N)c(N3CCC(C)CC3)o2)cc1,-4.0,-4.5,28.1*,-20.9,-2.0
C[C@H]1CN([C@@H](C)CO)C(=O)c2cccc(NC(=O)c3ccncc3)c2O[C@H]1CN(C)C(=O)Nc1ccccc1,16.5,-0.1,-2.4,-5.1,-3.3
CCN(CC)C(=O)C1CCCN(Cc2ccc3ccccc3c2)C1 (configuration not stated),-0.4,46.5*,-1.3,-5.7,-0.3
COc1ccc(N2CCN(CC(=O)c3ccccc3)CC2)cc1,3.5,2.5,31.3*,-4.2,-6.5
CCOc1ccc(C2=CC(=O)C[C@H](c3ccc(OC)cc3)C2)cc1,26.0*,-4.2,-0.7,-4.9,-23.2
COC(=O)[C@]1(C)N[C@H](CN(C)C(=O)c2ccccc2)[C@@H]2C(=O)N(C)C(=O)[C@@H]21,0.8,33.5*,-1.3,-5.8,0.9
C[C@H](CO)N1C[C@H](C)[C@H](CN(C)Cc2ccc(-c3ccccc3)cc2)Oc2cc(C#C[C@@H](C)O)ccc2S1(=O)=O,3.0,25.0*,2.5,.,1.0
C[C@@H]1CN([C@@H](C)CO)C(=O)c2cc(-c3ccncc3)cnc2O[C@@H]1CN(C)S(=O)(=O)c1ccccc1,?,-0.2,-9.9,.,20.4
CCC(C)(C)n1nnnc1C(c1cc2cc(OC)ccc2[nH]c1=O)N1CCc2ccccc21 (configuration not stated),.,.,.,-4.6,.
CSc1cccc(NC(=O)C2CCN(S(=O)(=O)c3ccc4c(c3)NC(=O)CO4)CC2)c1,-5.1,-0.4,4.1,-4.4,85.8*
O=C(Nc1cccc(Cl)c1)N[C@@H]1CC[C@H](CCNC(=O)C2CCCC2)O[C@@H]1CO,-3.7,1.6,-1.9,.,4.3
O=C(c1ccc(F)cc1)N1CCCCN2[C@@H](CO)[C@@H](c3ccc(C#CC4(O)CCCC4)cc3)[C@@H]2C1,36.3*,7.0,-2.7,.,-7.2
Cc1noc(C)c1NC(=O)Nc1ccc2c(c1)CC(=O)N([C@@H](C)CO)C[C@H](C)[C@@H](CN(C)S(=O)(=O)c1c(C)noc1C)O2,-8.0,2.7,-0.7,.,13.1
O=C(NC[C@@H]1[C@H](c2ccccc2)[C@@H](CO)N1C(=O)C1CCC1)NC1CCCC1,16.2,.,.,.,.
CC(C)(C)C1CCC(=O)N(CCOc2ccccc2)CC1 (configuration not stated),65.9*,0.3,-0.8,-5.9,5.9
CN1C[C@H]2CON(C)[C@H]2C[C@H]1c1cccc(-c2ccc(C#N)cc2)c1,5.9,-6.7,0.0,-5.7,-19.5
CN(c1cc2c(c3c1ccn3C)C1CCC2O1)C1CCCCC1 (configuration not stated),?,-3.1,32.2*,-6.8,-8.0
CCCNC(=O)Nc1ccc2c(c1)C(=O)N(C)C[C@H](OC)[C@@H](C)CN(Cc1cccnc1)[C@@H](C)CO2,-3.4,1.5,-1.4,.,-0.9
Cc1ccc(S(=O)(=O)Nc2ccc3c(c2)CC(=O)N([C@@H](C)CO)C[C@@H](C)[C@H](CN(C)Cc2ccc(Oc4ccccc4)cc2)O3)cc1,-26.2,22.5*,0.7,.,-11.0
CCn1nc2cc(C(=O)NCCc3cccs3)ccc2c1OC,.,-1.5,25.9*,-5.1,-8.6
CCCCOCCCNC(=O)C[C@@H]1C[C@@]2(C(=O)OCC)CCCC=C2N(CCc2ccc(OC)c(OC)c2)C1=O,27.6*,-1.5,.,-7.0,-10.9
N#C[C@H]1[C@@H](c2ccccc2-c2ccc(F)cc2)[C@@H](CO)N1c1ncc(-c2ccccc2)s1,22.8*,0.3,-0.2,.,-21.2
COc1ccc(NC(=O)Nc2ccc3c(c2)C(=O)N([C@@H](C)CO)C[C@@H](C)[C@H](CN(C)C(=O)Nc2ccc(C(F)(F)F)cc2)OCCCC[C@@H](C)O3)cc1,?,18.1*,-12.2,.,-7.1
SMILES,DENV2 CPE rescue,SIRT5 inh,MLL AF4-AF9 inh,CaV13 ICDI inh,S100A4 MyoIIA
CSCCC(N=C1NS(=O)(=O)c2ccccc21)C(=O)NCCc1ccccc1 (configuration not stated),58.5*,1.8,2.0,-7.1,13.6
CN(C)CCCNC(=O)C[C@H]1CC[C@H](NS(=O)(=O)c2ccc(F)cc2)[C@H](CO)O1,-6.3,-0.2,-1.2,.,4.2
COc1ccc(NC(=O)Nc2ccc3c(c2)C(=O)N([C@@H](C)CO)C[C@H](C)[C@@H](CN(C)Cc2ccc(C(=O)O)cc2)OCCCC[C@H](C)O3)cc1,15.4,6.4,1.0,.,-5.3
CN(C(=O)c1ccc(Br)o1)C1CCS(=O)(=O)C1 (configuration not stated),-4.9,-0.2,-2.6,-4.4,-1.7
C[C@@H]1CN([C@@H](C)CO)C(=O)Cc2cc(NC(=O)Cc3ccccc3)ccc2O[C@@H]1CN(C)Cc1ccc(Cl)c(Cl)c1,65.9*,14.1,0.7,.,-5.0
O=C(C[C@@H]1CC[C@H](NC(=O)c2cccc(F)c2)[C@@H](CO)O1)NCc1ccc(Oc2ccccc2)cc1,18.4,-1.4,0.3,.,9.7
O=C(CSc1ncnc2c1oc1ccccc12)Nc1cccc(Cl)c1,.,.,.,-4.6,.
CC(C)NC(=O)Nc1cccc2c1O[C@H](CN(C)C(=O)Nc1cccc3ccccc13)[C@H](C)CN([C@H](C)CO)C2=O,1.9,-2.4,0.4,.,0.1
CC(C)NC(=O)N[C@H]1C=C[C@@H](CC(=O)NCCCN(C)C)O[C@@H]1CO,-2.3,1.2,0.3,.,4.5
CN(C(=O)[C@@H](Cc1ccccc1)NC(=O)[C@H]1O[C@@H](n2ccc(=O)[nH]c2=O)[C@H](O)[C@@H]1O)C1CCCCC1,-5.1,-1.6,.,-11.9,-4.3
COCCCN1C(=O)C(CC(=O)NC2CCCCC2)CC(C(=O)N(C(C)C)C(C)C)=C1C (configuration not stated),26.6*,-6.9,-5.2,-5.7,2.6
COC(=O)C[C@@H]1C[C@H]2c3cc(NS(=O)(=O)c4ccc(F)cc4)ccc3O[C@H]2[C@@H](CO)O1,6.7,2.2,3.5,.,3.8
C[C@@H]1CN([C@@H](C)CO)C(=O)Cc2cc(NC(=O)Nc3ccccc3)ccc2O[C@H]1CN(C)Cc1ccc(Cl)c(Cl)c1,37.5*,5.4,-3.7,.,-6.1
C/C=C/c1ccc([C@@H]2[C@@H](CN(C)S(C)(=O)=O)N(C(C)=O)[C@H]2CO)cc1,0.9,-0.8,1.3,.,-0.5
FC(F)(F)c1cc(CCN2CCNC[C@@H]2Cc2ccccc2)cc(C(F)(F)F)c1,.,.,27.2*,-5.1,1.1
CN(C)CC(=O)Nc1ccc2c(c1)[C@H]1C[C@@H](CC(=O)NCc3ccccn3)O[C@H](CO)[C@H]1O2,?,-2.7,-2.4,.,-29.3
c1ccc(-c2ccncc2)nc1,79.0*,.,.,-8.1,-3.5
CCCC(=O)Nc1ccc2c(c1)C(=O)N(C)C[C@H](OC)[C@H](C)CN(Cc1ccc(-c3ccccn3)cc1)[C@@H](C)CO2,28.3*,.,3.7,.,-7.2

# Screening results (PubChem)
